The record followed here is the EternaBench riboswitch data.

The subject of this data set is MS2 coat protein. The experiment in a line: apparent Kd, MS2 coat protein; higher = weaker binding; RNA-MaP array; FMN 200 µM where present. In a few lines: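 Green signal was scaled to red-channel RNA signal and control-cluster median Fmax, and the apparent Kd was taken as the median of filtered per-cluster binding-curve fits. The binding series used SNAP-549-labelled MS2 coat protein from 0.7 or 1.5 nM, doubling to 3 µM, on designs transcribed by stalled E. coli RNA polymerase on Illumina sequencing-chip clusters. Each series ran without and then with constant ligand in 100 mM Tris-HCl pH 7.5, 80 mM KCl, 4 mM MgCl2, BSA, DTT, yeast tRNA and Tween-20.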

Setting [1] is: designed as: OFF switch for flavin mononucleotide, no ligand.
The mark [2] stands for this setting: ligand present: flavin mononucleotide, designed as: OFF switch for flavin mononucleotide.
The mark [3] stands for this setting: designed as: ON switch for flavin mononucleotide, no ligand.
Setting [4] is: ligand present: flavin mononucleotide, designed as: ON switch for flavin mononucleotide.

What is called apparent Kd is the concentration giving half-maximal binding under the conditions of the assay. Regarding “ACUAUACGAGGAUAUGCUGUCAGUACUCAGAGGUUAGUGUGACAUGAGGAUCACCCAUGUAGAAGGCGUUUACU”, the “apparent Kd” value by setting is: under setting [1], 40.8 nM; under setting [2], 34 nM.

Take “GAGUUACAUGAGGAUCACCCAUGUGGUUGUGGAUAAGGAUAUAUGGUAGGAGGAGGAAUGAUAGAAGGUAUUAGGG”: the “apparent Kd” value came to 69 nM under setting [3] and 45.5 nM under setting [4].

Consider “UUAUUUAGGUAGGAUAUCGAUAUUAAUUAUUAUCGAGAAGGGUCUACAUGAGGAUCACCCAUGUUAGCAUGUAU”, for which the “apparent Kd” value by setting is: under setting [1], 28.1 nM; under setting [2], 29.9 nM.

Turning to “GUAGCAUUGACAGGAUAUCCAUAUCCGAAAGGGACAUGAGGAUCACCCAUGUCGCGAAAGCGGUGGGAGAAGGGUCUAUGCUAC”, the “apparent Kd” value reads like this: under setting [3], 5.03 nM; under setting [4], 4.38 nM.

On to “UUUGAUAGCACAGGAUAUUGUCAUUUGAGUUGUCAAGAAGGGUGUACAUGAGGAUCACCCAUGUAAUGGUUGCCUCGCUGACUU”, for which the “apparent Kd” value worked out at 175 nM under setting [1] and 279 nM under setting [2].

On to “UUACCUUAUGAGAAGGCGGUCAUGAAACAUGAUCGAGGAUAUCAUGUAAACAUGAGGAUCACCCAUGUAUGGGUAUUAUGGUAC”, for which the “apparent Kd” value under setting [3] is 165 nM and the “apparent Kd” value under setting [4] came to 31.8 nM.

Consider “AAUACAUGAGGAUCACCCAUGUUAUGAUCAAACAAUAUGAGUGAGGAUAUACUGAGUUAGUUAUGGUAGAAGGCACUGGGUUCA”, for which the “apparent Kd” value under setting [3] worked out at 79.9 nM and the “apparent Kd” value under setting [4] worked out at 45.3 nM.

In the case of “CAUUCUUUUCCGGAGGAUAUGCUACCCUUUACAUGAGGAUCACCCAUGUUACCCUCUUCUUGUCAGUAGAAGGCCGUUUCUUAAC”, the “apparent Kd” value by setting is: under setting [3], 27.4 nM; under setting [4], 25.1 nM.

Consider “UUUUAACAUGAGGAUCACCCAUGUGAGGAUAUCGAAAUUUAUAUUAAUAUUUAUAAUACGAGAAGGCACAUUUU”, for which the “apparent Kd” value reads like this: under setting [1], 85 nM; under setting [2], 90.6 nM.

As to “CUUCUGUCAGGAUAUGCGAAUCACCACUGGGUCAGUGGUGAGCAGAAGGGACAUGAGGAUCACCCAUGUAAAGU”, the “apparent Kd” value runs as follows: under setting [1], 36.3 nM; under setting [2], 169 nM.

In the case of “GCACUUACGUUAGGAUAUGGAUCGGAAAACGAUCCAGAAGGAAUAUGGGAACAUGAGGAUCACCCAUGUUCCACAGACAAGUGC”, the “apparent Kd” value is 43.3 nM under setting [3] and 25.9 nM under setting [4].

As for “ACGACGAAAGUCGAACGAUGUAGCAGAAGGACAUGAGGAUCACCCAUGUCAGCUGUAACAGCCAUGUAGGAUAUGCUACAUCGA”, the “apparent Kd” value runs as follows: under setting [1], 4.35 nM; under setting [2], 5.67 nM.

For “CUCAUGUUAGGAUAUGCGCUCGACCUAGUGGUCGAGCUCUAGCAGAAGGAACAUGAGGAUCACCCAUGUUUGCA”, the “apparent Kd” value by setting is: under setting [1], 63.3 nM; under setting [2], 19.6 nM.

As for “AAUAAACUCACAGGAUAUAGCAGAUGUCGCGUGAACUUACAGGCGACGAUGCUAGAAGGGUGACCACAUGAGGAUCACCCAUGU”, the “apparent Kd” value runs as follows: under setting [3], 1200 nM; under setting [4], 142 nM.

On to “AAUUGGAUGCAGAAGGCAUGGACGACUCGUCACAUUAACAUGAGGAUCACCCAUGUAAUAAGACAUGAGGAUAUGCAUCCUAAA”, for which the “apparent Kd” value by setting is: under setting [3], 7.68 nM; under setting [4], 5.49 nM.

Consider “CUAUUGGCAGGAUAUGCUUUUUUUGACAUGAGGAUCACCCAUGUGAUGCAUUUUGGGUUUGCAGAAGGGCCUGAGU”, for which the “apparent Kd” value by setting is: under setting [1], 74.3 nM; under setting [2], 75.1 nM.

“AAAAGUUCAGGAUAUACAUGAGGAUCACCCAUGUAGAAAGGAAGUGUAAAAAAAAAGUGUAGAAGGGAGCAUGA”: the “apparent Kd” value under setting [1] was determined as 31.7 nM and the “apparent Kd” value under setting [2] came to 29.1 nM.

On to “AUCAGCUCGUCAGGAUAUACGUCACUGCGUCAGCAGUGUGGUAAGGUCACAUGAGGAUCACCCAUGUAGAAGGGACGAGCUGAU”, for which the “apparent Kd” value under setting [1] was 9.4 nM and the “apparent Kd” value under setting [2] worked out at 117 nM.

Take “UGUCGGAGCAGAGGAUAUUACAUGAGGAUCACCCAUGUAUGAACCAAUAGCUGGAAACAGCAAUGUAAGAAGGCCGCUCCGACA”: the “apparent Kd” value under setting [1] came to 5.82 nM and the “apparent Kd” value under setting [2] was found to be 28.5 nM.

As for “GUAGAGUCAGGAUAUACGAGAUCGAUAGAUCAAAGAUCCUUACAUGAGGAUCACCCAUGUAGAAGGGACUCUAC”, the “apparent Kd” value reads like this: under setting [1], 37.4 nM; under setting [2], 677 nM.

Take “UGUUACUAGUAAGGAUAUACUUGCGAUUAGCUUGUAGAAGGUACAGUCUUUUGUAUAACAUGUUUACAUGAGGAUCACCCAUGU”: the “apparent Kd” value came to 10.7 nM under setting [3] and 8.69 nM under setting [4].

On to “GUGGUCAGACAUGAGGAUCACCCAUGUGGAAUAAAUAAGGAGAAGGAUAUGGAAUAUAGGAUAUACCAGAAGGUUUGGUUGGUG”, for which the “apparent Kd” value runs as follows: under setting [3], 112 nM; under setting [4], 116 nM.

For “CUUUUGUGAGGAUAUUCGUAGUAGGGUCAUGGCACUAUUAUGAAGAAGGCACAUGAGGAUCACCCAUGUACCUU”, the “apparent Kd” value by setting is: under setting [1], 15.3 nM; under setting [2], 26.8 nM.

As for “UCUACAUAAAUUCAUCAAUACAGAAAGGAUAUGAGAUACAUGAGGAUCACCCAUGUGCAUGUGAAUUAGAAGGUUCAAUUAACU”, the “apparent Kd” value reads like this: under setting [1], 14.4 nM; under setting [2], 11.1 nM.

As for “AACUCGUCAGGAUAUGCGCGCAGUUAAUACGCUUCGCAAUUGCAGAAGGGACAUGAGGAUCACCCAUGUAAAUA”, the “apparent Kd” value runs as follows: under setting [1], 32.1 nM; under setting [2], 33.1 nM.

For the sequence “AAGAAGGACGCAGGAUAUCCAGGACCUCCCGCAGGAGAAGGGCGAGACAUGAGGAUCACCCAUACAUGAGGAUCACCCAUGUAA”, the “apparent Kd” value runs as follows: under setting [1], 20.4 nM; under setting [2], 22.3 nM.

For “GGCUACGUUUCGUAGCAGCUAGGUGAGGAUAUUCAAUUUUUCACAUGAGGAUCACCCAUGUAUGUGAAGAAGGCGCCUAGAAAG”, the “apparent Kd” value was 12.6 nM under setting [3] and 4.85 nM under setting [4].

Take “UACAAUCUAUCUGAGGAUAUCAUGAAAAAAACAUGAGGAUCACCCAUGUGCAGGAAAACUGCAUAUGAGAAGGCAGAUAGAUUGC”: the “apparent Kd” value reads like this: under setting [3], 671 nM; under setting [4], 29.3 nM.

For the sequence “UCGACCAGCGCCAGCCGAACAUGAGGAUCACCCAUGUACUCCAGAAGGCCGCCCAAGAACGGAGUGGAGGAUAUGGAGGUUCUC”, the “apparent Kd” value worked out at 38 nM under setting [3] and 35.5 nM under setting [4].

Take “GACAUGGUCCAGAAGGGCUAUUUAUUUAAGUAUUAUUUAGAACAGCAUAGCAGGAUAUGGCUAACAUGAGGAUCACCCAUGUUC”: the “apparent Kd” value runs as follows: under setting [3], 18.8 nM; under setting [4], 11.6 nM.

Turning to “AGAUAGUCAGGAUAUACGUGGAUGGAACACUUAUUUCCACUACAUGAGGAUCACCCAUGUAGAAGGGACUAUCA”, the “apparent Kd” value by setting is: under setting [1], 17.8 nM; under setting [2], 17.8 nM.

As to “CUGAGCAAUGUAGGAUAUCGACUGGAUAACAGUCGAGAAGGACAUGAGGAUCACCCAUGUAAAUGAGUGAAUAAUAAAGCUCAG”, the “apparent Kd” value by setting is: under setting [1], 1070 nM; under setting [2], 331 nM.

As to “AAGAAACAUGAGGAUCACCCAUGUGAGGAUAUGAAAAAGAAAAGAAAAGAAAGAAGGUUCAGAAGGCACAAAGG”, the “apparent Kd” value is, setting by setting: under setting [1], 32.8 nM; under setting [2], 64.8 nM.

Regarding “UAGUUUUAGCGAGGAUAUCGUAUGUUUAAUUUUUUAUAUUGUUUACAUGAGGAUCACCCAUGUUACGAGAAGGCGCAUGGGAUU”, the “apparent Kd” value runs as follows: under setting [3], 388 nM; under setting [4], 100 nM.

For the sequence “UUCACCUUAUUUUACAUGAGGAUCACCCAUGUUUUUUUUACGUAGGAUAUCGAUGCUUGUUUAUUCGAGAAGGACGAUGUAAGU”, the “apparent Kd” value was 36.6 nM under setting [3] and 32.4 nM under setting [4].

With “CUUUAUAAUACCUCAUGUACAUGAGGAUCACCCAUGUUAACUAAGGAUAUAUAUAAAUUAAUAAUGUAGAAGGUAGUACUAUUU”, the “apparent Kd” value came out at 17.3 nM under setting [1] and 14.8 nM under setting [2].

Regarding “UUUUUGUCAGGAUAUGAGUCGUAGAACAAUAGUACUACGUCUCAGAAGGGACAUGAGGAUCACCCAUGUGCCUC”, the “apparent Kd” value amounted to 26 nM under setting [1] and 143 nM under setting [2].

With “UUACGUCCCGUUUACAUGAGGAUCACCCAUGUCGAAAGAGCGUAGGAUAUGCUACCUAGUUGGUAGCAGAAGGAUGCAACGUCG”, the “apparent Kd” value by setting is: under setting [3], 25.2 nM; under setting [4], 37.5 nM.

“UUAAAUCAUGUAGGAUAUGCAUGGCGAAGCUACGCAGAAGGACAUGAGGAUCACCCAUGUUAUAGCGUCCGAUUAAGGAUGCAA”: the “apparent Kd” value reads like this: under setting [1], 91.9 nM; under setting [2], 216 nM.

As for “CAACCGUUGCAGAAGGUUAAAUAAUUUCUCAUCUUGUUUACAUGAGGAUCACCCAUGUAUUUGUUGAAGGAUAUGCAAGGGUUG”, the “apparent Kd” value under setting [1] worked out at 6.96 nM and the “apparent Kd” value under setting [2] was 6.6 nM.

As for “GAGUCGAGUAAUAAAUAAGAUCUACAUGAGGAUCACCCAUGUAAGGAUAUGCAGUGGAAUACACUGCAGAAGGUACAUCUCGAC”, the “apparent Kd” value turned out to be 15.1 nM under setting [1] and 33.4 nM under setting [2].

For “UUUAAGAAUGAAGGAUAUCUAAAAGUAAUCUUAAGAGAAGGUCAAUAGAACAUGAGGAUCACCCAUGUUAGAAUAGAUGGGUUU”, the “apparent Kd” value by setting is: under setting [1], 96.7 nM; under setting [2], 110 nM.

Turning to “UUUUCGGCAGGAUAUACAUGAGGAUCACCCAUGUAAAUUUUUCGUUUAACUUGAAUGUGUAGAAGGGCCAUUUU”, the “apparent Kd” value by setting is: under setting [1], 23.3 nM; under setting [2], 23.6 nM.

With “AUCGGCCCGUAGAAGGGUGACAUGAGGAUCACCCAUGUGCCGCGUGCAUUUAUGCCUCCGCGGCCACAGGAUAUACGGAGUUGA”, the “apparent Kd” value under setting [3] worked out at 61 nM and the “apparent Kd” value under setting [4] is 50 nM.

As to “AUAAUUUUGUAGAAGGUACGUGAUUAGUCAAAGUAAGGAUAUACUGACAUGAGGAUCACCCAUGUUUUAAUAGUUAACAGUUCU”, the “apparent Kd” value runs as follows: under setting [3], 12.8 nM; under setting [4], 7.99 nM.

Consider “UGGUUGUGAGGAUAUACGUUUUUUAACUCUUGUUUUAUACUGUAGAAGGCACAUGAGGAUCACCCAUGUUACGU”, for which the “apparent Kd” value turned out to be 22.4 nM under setting [1] and 26 nM under setting [2].

As to “CUCAUGUGAGGAUAUAGUACUUCUUCUAUUAUUAUUGAGUACUAGAAGGCACAUGAGGAUCACCCAUGUAGUAC”, the “apparent Kd” value under setting [1] was 16 nM and the “apparent Kd” value under setting [2] came out at 16.3 nM.

As for “ACUGUCCGAGAGAAGGGAACAUGAGGAUCACCCAUGUUACCUCACCCGGUGACGGAACUCCAAGUUCAGGAUAUCUCGAGCGGU”, the “apparent Kd” value under setting [1] worked out at 7.09 nM and the “apparent Kd” value under setting [2] is 12.6 nM.
